In ChEMBL document CHEMBL4689842, “EUbOPEN Chemogenomics Library wave 1” (2021):

System: Fibroblast
Experiment: Multiplex assay against human fibroblast
Assay type: toxicity, cell-based
In short: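 Per cents of healthy-nucleus cells form the tubulin, mitochondrial-mass and membrane-permeability phenotype values. Live cells were stained at seeding with Hoechst33342, BioTracker Green Microtubule Cytoskeleton Dye, MitoTracker Red and Annexin V Alexa Fluor 680. After compound addition they were imaged on a CQ1 microscope at 37°C and 5% CO2, and CellPathfinder machine-learning gating split them into Hoechst high-intensity objects or normal cells, normal cells into healthy, pyknosed or fragmented nuclei, and pyknosed cells into mitotic or apoptotic.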

[1] = 12 h, 1 µM, compound concentration 1 uM, replicate 1
[2] = 12 h, 1 µM, compound concentration 1 uM, replicate 2
[3] = 12 h, 10 µM, compound concentration 10 uM, replicate 1
[4] = 12 h, 10 µM, compound concentration 10 uM, replicate 2
[5] = 24 h, 1 µM, compound concentration 1 uM, replicate 1
[6] = 24 h, 1 µM, compound concentration 1 uM, replicate 2
[7] = 24 h, 10 µM, compound concentration 10 uM, replicate 1
[8] = 24 h, 10 µM, compound concentration 10 uM, replicate 2
[9] = 48 h, 1 µM, compound concentration 1 uM, replicate 1
[10] = 48 h, 1 µM, compound concentration 1 uM, replicate 2
[11] = 48 h, 10 µM, compound concentration 10 uM, replicate 1
[12] = 48 h, 10 µM, compound concentration 10 uM, replicate 2

SMILES: Nc1ccc(C(=O)Nc2cccc(-c3nc(N4CCOCC4)c4oc5ncccc5c4n3)c2)cn1
- Population Apoptotic (%) [1]: 63%
- Population Fragmented Nuclei (%) [1]: 24%
- Population Healthy Nuclei (%) [1]: 43%
- Population Hoechst High Intensity Objects (%) [1]: 14%
- Population Mitochondria Different-Phenotype (%) [1]: 4%
- Population Mitotic Cells (%) [1]: 36%
- Population Normal (%) [1]: 85%
- Population Pyknosed Nuclei (%) [1]: 31%
- Population Tubulin-Different-Phenotype (%) [1]: 60%
- Total Cell Count [1]: 134
- Population Apoptotic (%) [2]: 9%
- Population Fragmented Nuclei (%) [2]: 20%
- Population Healthy Nuclei (%) [2]: 61%
- Population Hoechst High Intensity Objects (%) [2]: 10%
- Population Mitochondria Different-Phenotype (%) [2]: 21%
- Population Mitotic Cells (%) [2]: 90%
- Population Normal (%) [2]: 89%
- Population Pyknosed Nuclei (%) [2]: 17%
- Population Tubulin-Different-Phenotype (%) [2]: 28%
- Total Cell Count [2]: 55
- Population Apoptotic (%) [3]: 54%
- Population Fragmented Nuclei (%) [3]: 57%
- Population Healthy Nuclei (%) [3]: 28%
- Population Hoechst High Intensity Objects (%) [3]: 41%
- Population Mitochondria Different-Phenotype (%) [3]: 9%
- Population Mitotic Cells (%) [3]: 45%
- Population Normal (%) [3]: 58%
- Population Pyknosed Nuclei (%) [3]: 13%
- Population Tubulin-Different-Phenotype (%) [3]: 80%
- Total Cell Count [3]: 554
- Population Apoptotic (%) [4]: 51%
- Population Fragmented Nuclei (%) [4]: 62%
- Population Healthy Nuclei (%) [4]: 15%
- Population Hoechst High Intensity Objects (%) [4]: 19%
- Population Mitochondria Different-Phenotype (%) [4]: 76%
- Population Mitotic Cells (%) [4]: 48%
- Population Normal (%) [4]: 80%
- Population Pyknosed Nuclei (%) [4]: 22%
- Population Tubulin-Different-Phenotype (%) [4]: 90%
- Total Cell Count [4]: 69
- Population Apoptotic (%) [5]: 38%
- Population Fragmented Nuclei (%) [5]: 38%
- Population Healthy Nuclei (%) [5]: 39%
- Population Hoechst High Intensity Objects (%) [5]: 16%
- Population Mitochondria Different-Phenotype (%) [5]: 3%
- Population Mitotic Cells (%) [5]: 61%
- Population Normal (%) [5]: 83%
- Population Pyknosed Nuclei (%) [5]: 21%
- Population Tubulin-Different-Phenotype (%) [5]: 64%
- Total Cell Count [5]: 169
- Population Apoptotic (%) [6]: 21%
- Population Fragmented Nuclei (%) [6]: 28%
- Population Healthy Nuclei (%) [6]: 52%
- Population Hoechst High Intensity Objects (%) [6]: 5%
- Population Mitochondria Different-Phenotype (%) [6]: 42%
- Population Mitotic Cells (%) [6]: 78%
- Population Normal (%) [6]: 95%
- Population Pyknosed Nuclei (%) [6]: 18%
- Population Tubulin-Different-Phenotype (%) [6]: 27%
- Total Cell Count [6]: 57
- Population Apoptotic (%) [7]: 68%
- Population Fragmented Nuclei (%) [7]: 53%
- Population Healthy Nuclei (%) [7]: 32%
- Population Hoechst High Intensity Objects (%) [7]: 46%
- Population Mitochondria Different-Phenotype (%) [7]: 30%
- Population Mitotic Cells (%) [7]: 31%
- Population Normal (%) [7]: 53%
- Population Pyknosed Nuclei (%) [7]: 13%
- Population Tubulin-Different-Phenotype (%) [7]: 76%
- Total Cell Count [7]: 514
- Population Apoptotic (%) [8]: 84%
- Population Fragmented Nuclei (%) [8]: 60%
- Population Healthy Nuclei (%) [8]: 5%
- Population Hoechst High Intensity Objects (%) [8]: 19%
- Population Mitochondria Different-Phenotype (%) [8]: 100%
- Population Mitotic Cells (%) [8]: 15%
- Population Normal (%) [8]: 80%
- Population Pyknosed Nuclei (%) [8]: 34%
- Population Tubulin-Different-Phenotype (%) [8]: 100%
- Total Cell Count [8]: 80
- Population Apoptotic (%) [9]: 66%
- Population Fragmented Nuclei (%) [9]: 47%
- Population Healthy Nuclei (%) [9]: 45%
- Population Hoechst High Intensity Objects (%) [9]: 17%
- Population Mitochondria Different-Phenotype (%) [9]: 0%
- Population Mitotic Cells (%) [9]: 33%
- Population Normal (%) [9]: 82%
- Population Pyknosed Nuclei (%) [9]: 7%
- Population Tubulin-Different-Phenotype (%) [9]: 60%
- Total Cell Count [9]: 190
- Population Apoptotic (%) [10]: 0%
- Population Fragmented Nuclei (%) [10]: 58%
- Population Healthy Nuclei (%) [10]: 41%
- Population Hoechst High Intensity Objects (%) [10]: 25%
- Population Mitochondria Different-Phenotype (%) [10]: 3%
- Population Mitotic Cells (%) [10]: 0%
- Population Normal (%) [10]: 74%
- Population Pyknosed Nuclei (%) [10]: 0%
- Population Tubulin-Different-Phenotype (%) [10]: 76%
- Total Cell Count [10]: 205
- Population Apoptotic (%) [11]: 51%
- Population Fragmented Nuclei (%) [11]: 51%
- Population Healthy Nuclei (%) [11]: 25%
- Population Hoechst High Intensity Objects (%) [11]: 49%
- Population Mitochondria Different-Phenotype (%) [11]: 46%
- Population Mitotic Cells (%) [11]: 48%
- Population Normal (%) [11]: 50%
- Population Pyknosed Nuclei (%) [11]: 23%
- Population Tubulin-Different-Phenotype (%) [11]: 78%
- Total Cell Count [11]: 516
- Population Apoptotic (%) [12]: 100%
- Population Fragmented Nuclei (%) [12]: 82%
- Population Healthy Nuclei (%) [12]: 14%
- Population Hoechst High Intensity Objects (%) [12]: 67%
- Population Mitotic Cells (%) [12]: 0%
- Population Normal (%) [12]: 32%
- Population Pyknosed Nuclei (%) [12]: 2%
- Population Tubulin-Different-Phenotype (%) [12]: 73%
- Total Cell Count [12]: 323
